From PubChem BioAssay
Most compounds without a hit are left out; they make up all but 3% or so of the library.
SENP7 block: SENP7 protease inhibition | Q9BQF6 | recombinant SENP7, Z-RLRGG-aminoluciferin luminescence, 40 min | inhibition, % at 5 µM | hit rate 1.5% among 330,000 | AID 434973;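 active = inhibition above about 50% at the single test dose, limit read from the data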;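 also: plate controls were DMSO with enzyme for no effect and no enzyme buffer wells for full effect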
Target sequence (Q9BQF6 706-1050 limits assumed): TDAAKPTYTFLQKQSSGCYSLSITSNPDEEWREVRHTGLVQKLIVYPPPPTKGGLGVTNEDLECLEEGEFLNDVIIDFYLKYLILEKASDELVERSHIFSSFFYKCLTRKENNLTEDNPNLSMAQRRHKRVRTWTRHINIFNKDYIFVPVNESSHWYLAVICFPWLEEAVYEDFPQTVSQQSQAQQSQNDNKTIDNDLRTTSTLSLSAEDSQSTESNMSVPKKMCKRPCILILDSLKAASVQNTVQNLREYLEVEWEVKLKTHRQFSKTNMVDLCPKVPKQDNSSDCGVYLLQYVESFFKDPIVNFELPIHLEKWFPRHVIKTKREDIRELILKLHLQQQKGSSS
UBC13 polyUb: inhibitors of human UBC13 polyubiquitin chain formation. P61088. TR-FRET. inhibition, % at 20 µM. hit rate 0.47% among 330,000; in the data active = inhibition above about 45%, passing the limit was not always enough
Apaf-1 inh: inhibitors of human Apaf-1 apoptosome | inhibition, % at 20 µM | O14727 | reconstituted apoptosome caspase-3 activity, DEVD-Rh110 fluorescence | AID 489030 | hit rate 0.71% among 330,000; active = inhibition of at least 40% at 20 µM;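 also: plate controls were DMSO wells for no effect and DEVD-CHO caspase inhibitor wells for full effect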
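Material: cell-free apoptosome with Apaf-1, procaspase-3 and caspase-9; Buffer or medium: Hepes pH 7.5 with detergent and BSA; Reagent: cytochrome c trigger plus (Z-DEVD)2-Rh110 caspase-3 substrate; Times: compound with Apaf-1, dATP, procaspase-3 30 min, then 50 min reaction, room temperature; Technique: Rh110 fluorescence intensity.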
SENP6 block: SENP6 protease inhibition | Recombinant SENP6 catalytic domain, aminoluciferin luminescence | Q9GZR1 | hit rate 1.8% among 330,000 | inhibition, % at 10 µM;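 active = inhibition above about 50% at the single tested dose, limit read from the data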;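 also: plate controls were DMSO wells with enzyme for no effect and DMSO wells lacking enzyme for full effect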
SENP8 block-1: blocks human SENP8 cleavage of Nedd8 substrate; Q96LD8; recombinant SENP8, Nedd8 substrate fluorescence; inhibition, % at 20 µM; hit rate 0.64% among 360,000; AID 602440; in the data active = inhibition mostly above about 40%, no sharp cut-off; inactive = mostly below about 27%
SENP8 block-2: blocks the human protease SENP8. Q96LD8. purified SENP8, Z-RLRGG-aminoluciferin cleavage, luminescence. inhibition, % at 10 µM. hit rate 1.2% among 330,000. AID 2540; in the data active = inhibition above about 50%
SENP8 confirm: human SENP8 inhibition, confirmed. Recombinant SENP8, Z-RLRGG-aminoluciferin luminescence, 60 min. AID 488912. shares compounds with SENP7 block. inhibition, % at 12.5 µM. hit rate 40% among 6,200;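 active = mean inhibition across replicates above about 50%, limit read from the data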
SENP6 confirm: human SENP6 inhibition, confirmed; shares compounds with SENP7 block; recombinant SENP6, Z-RLRGG-aminoluciferin luminescence; inhibition, % at 12.5 µM; hit rate 58% among 6,200; AID 488915
SENP7 conf: confirmation of human SENP7 protease inhibitors. shares compounds with SENP7 block. recombinant SENP7, Z-RLRGG-aminoluciferin luminescence, 40 min. inhibition, % at 12.5 µM. hit rate 69% among 6,200. AID 488917
Casp3 select: caspase-3 inhibition (SENP selectivity assay); hit rate 60% among 6,200; purified caspase-3, Z-DEVD-aminoluciferin luminescence, 60 min; shares compounds with SENP7 block; inhibition, % at 12.5 µM;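 active = mean inhibition above about 50%, limit read from the data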;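 also: plate controls were enzyme with DMSO for no effect and wells without caspase-3 for full effect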
Target sequence (P42574 28-227 limits assumed): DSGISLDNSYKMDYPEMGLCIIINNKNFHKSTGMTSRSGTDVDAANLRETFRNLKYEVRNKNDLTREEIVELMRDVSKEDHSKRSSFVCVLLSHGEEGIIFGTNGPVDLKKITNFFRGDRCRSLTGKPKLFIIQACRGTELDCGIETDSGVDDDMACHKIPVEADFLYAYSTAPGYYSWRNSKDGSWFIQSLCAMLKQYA
Luc interf: luminescence interference (SENP counter-screen); shares compounds with SENP7 block; Pre-incubated SENP8/Z-RLRGG-aminoluciferin, luciferase luminescence interference; inhibition, % at 12.5 µM; hit rate 39% among 6,200;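 active = mean inhibition above about 50% when retested at one dose, limit read from the data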;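 also: plate controls were DMSO wells with completed reaction for no effect and substrate without enzyme for full effect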
* hit, by the source's call.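 The calls were made as follows, unless noted: active = mean inhibition above about 50% in the one-dose retest (limit read from the data); inactive = the rest.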

Results for Cc1nc(-c2ccc(F)cc2)c(CC(=O)N2CCN(S(=O)(=O)c3cccc(Cl)c3)CC2)s1 ?
SENP7 block: -8; UBC13 polyUb: 0; Apaf-1 inh: 17; SENP6 block: -10; SENP8 block-1: 4; SENP8 block-2: -4

Results for O=C(O)c1ccc(/C=C2\SC(=S)N(Nc3ccccc3)C2=O)cc1 ?
SENP7 block: 78*; UBC13 polyUb: -2; Apaf-1 inh: 6; SENP6 block: 95*; SENP8 block-1: 28; SENP8 block-2: 82*; SENP8 confirm: 92*; SENP6 confirm: 92*; SENP7 conf: 98*; Casp3 select: 84*; Luc interf: 76*

How did Cc1ccccc1-c1nc2sc(C)c(C)c2c(=O)o1 do in these assays?
SENP7 block: 83*; UBC13 polyUb: -6; Apaf-1 inh: 11; SENP6 block: 77*; SENP8 block-1: 21; SENP8 block-2: 61*; SENP8 confirm: 38; SENP6 confirm: 39; SENP7 conf: 35; Casp3 select: 48; Luc interf: 13

What do the screens show for `COc1cc(/C=C/C(=O)OCC(=O)c2c(N)n(C)c(=O)n(C)c2=O)ccc1OC(F)F`?
SENP7 block: 5; UBC13 polyUb: 0; Apaf-1 inh: 0; SENP6 block: 1; SENP8 block-1: -4; SENP8 block-2: 0

What do the screens show for `CCCC1=NN(c2ccc([N+](=O)[O-])cc2)C(=O)/C1=C/N(C)C`?
SENP7 block: 99*; UBC13 polyUb: -13; Apaf-1 inh: 1; SENP6 block: 98*; SENP8 block-1: 21; SENP8 block-2: 95*; SENP8 confirm: 95*; SENP6 confirm: 95*; SENP7 conf: 101*; Casp3 select: 96*; Luc interf: 96*

What do the screens show for `CC(c1ccccc1)N1C(=O)c2ccc(C(=O)Nc3ccccc3C(=O)O)cc2C1=O` (centres undefined)?
SENP7 block: 21; UBC13 polyUb: -13; Apaf-1 inh: 4; SENP6 block: 70*; SENP8 block-1: 6; SENP8 block-2: 68*; SENP8 confirm: 76*; SENP6 confirm: 71*; SENP7 conf: 85*; Casp3 select: 41; Luc interf: 77*

How did O=C(Nc1ccc2c(c1)OCO2)c1ccc(Cl)s1 do in these assays?
SENP7 block: 74*; UBC13 polyUb: 9; Apaf-1 inh: -7; SENP6 block: 76*; SENP8 block-1: 12; SENP8 block-2: 62*; SENP8 confirm: -1; SENP6 confirm: 63*; SENP7 conf: 88*; Casp3 select: 66*; Luc interf: 64*

Results for O=C1/C(=C/N(C(=O)c2ccco2)c2ccc(Br)cc2)Sc2ccccc21 ?
SENP7 block: 80*; UBC13 polyUb: -30; Apaf-1 inh: 12; SENP6 block: 90*; SENP8 block-1: -109; SENP8 block-2: 84*; SENP8 confirm: 11; SENP6 confirm: 51*; SENP7 conf: 72*; Casp3 select: 44; Luc interf: 40

Results for O=S(=O)(c1ccc(F)cc1)N1CCN(CC(O)COCC2CCCO2)CC1 (centres undefined) ?
SENP7 block: -3; UBC13 polyUb: 4; Apaf-1 inh: -1; SENP6 block: -19; SENP8 block-1: 10; SENP8 block-2: 16

What do the screens show for `O=C(COc1ccc2ccccc2c1Br)N1CCCCC1`?
SENP7 block: 5; UBC13 polyUb: -7; Apaf-1 inh: 22; SENP6 block: 31; SENP8 block-1: 2; SENP8 block-2: 13

How did CCCOC(=O)c1ccc(NC(=O)/C=C/c2cccs2)cc1 do in these assays?
SENP7 block: 24; UBC13 polyUb: 6; Apaf-1 inh: 8; SENP6 block: 75*; SENP8 block-1: -36; SENP8 block-2: 35; SENP8 confirm: 21; SENP6 confirm: 21; SENP7 conf: 57*; Casp3 select: 11; Luc interf: 16

What do the screens show for `Clc1ccccc1N=C1NN=C(c2cccs2)CS1`?
SENP7 block: 74*; UBC13 polyUb: -10; Apaf-1 inh: 1; SENP6 block: 68*; SENP8 block-1: -6; SENP8 block-2: 77*; SENP8 confirm: 85*; SENP6 confirm: 86*; SENP7 conf: 97*; Casp3 select: 69*; Luc interf: 77*

What do the screens show for `OC(c1cccc(OCc2ccccc2)c1)c1nnc(-c2ccccc2)o1` (centres undefined)?
SENP7 block: -3; UBC13 polyUb: -8; Apaf-1 inh: 26; SENP6 block: -25; SENP8 block-1: 13; SENP8 block-2: -12

How did S=c1[nH]nc(-c2cccc3ccccc23)n1-c1cccnc1 do in these assays?
SENP7 block: 2; UBC13 polyUb: -4; Apaf-1 inh: -14; SENP6 block: -11; SENP8 block-1: 15; SENP8 block-2: 0

What do the screens show for `O=C(NCCc1ccccc1)c1ccc(NC(=O)C2CCC2)cc1`?
SENP8 block-1: 4

What do the screens show for `CN(C)c1ccc(/C=N/NC(=O)c2ccco2)cc1`?
SENP7 block: 49; UBC13 polyUb: -9; Apaf-1 inh: -7; SENP6 block: 65*; SENP8 block-1: -290; SENP8 block-2: 27; SENP8 confirm: 46; SENP6 confirm: 48; SENP7 conf: 81*; Casp3 select: 83*; Luc interf: 40

How did CC(C)C(=O)NC(c1ccccc1)c1cc([N+](=O)[O-])c2cccnc2c1O (centres undefined) do in these assays?
SENP7 block: 2; UBC13 polyUb: -57; Apaf-1 inh: 13; SENP6 block: 8; SENP8 block-1: 32; SENP8 block-2: -3

How did Cc1ccc2nc(NC(=S)NC(=O)c3cccs3)sc2c1 do in these assays?
SENP7 block: 5; UBC13 polyUb: -6; Apaf-1 inh: 17; SENP6 block: 47; SENP8 block-1: 19; SENP8 block-2: -1

How did COc1cc(/C=N/NC(=O)C(=O)NCc2ccco2)cc(Cl)c1O do in these assays?
SENP7 block: -1; UBC13 polyUb: 0; Apaf-1 inh: -13; SENP6 block: -12; SENP8 block-1: -7; SENP8 block-2: -2

What do the screens show for `COC1C(OC(=O)/C=C/C=C/C=C/C=C/C(=O)O)CCC2(CO2)C1C1(C)OC1CC=C(C)C` (centres undefined) (tested in a mixture with another compound)?
SENP8 block-1: -31
